Test results taken from ChEMBL document CHEMBL1124145, “Dinucleotide analogues as inhibitors of thymidine kinase, thymidylate kinase, and ribonucleotide reductase” (J Med Chem, 1988).

Key:
Format in all cases: cell-based
[1] = Concentration required to reduce thymidine kinase rate by 50% in L1210 cells
Procedure, shortened: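 Cytoplasmic isoenzyme affinity-purified from L1210 cells. Reaction: 1 mM ATP, 1 mM MgCl2, 10 μM [3H]thymidine (150 μCi/μmol), 5% sucrose, 40 mM Tris pH 7.8. Inhibitor ranged 0-500 μM. Inhibitor concentrations were verified by UV absorbance at 260 nm.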

[2] = Concentration required to reduce Ribonucleotide reductase rate by 50% in L1210 cells
Procedure, shortened: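 Enzyme: crude L1210 extract brought to pH 5.2 with 1 M acetic acid; the precipitate was dissolved in 50 mM Tris-HCl pH 8.0. CDP reductase activity was measured by a published method. Data were fitted by nonlinear least-squares regression to response = a + b ln[inhibitor] with weighted error, and the IC50 was taken from the fit.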

Thymidylate kinase = target: T1, Thymidylate kinase (Homo sapiens, UniProt P23919); test: Concentration required to reduce Thymidylate kinase rate by 50% in human blast cells
T1 sequence (P23919 whole entry): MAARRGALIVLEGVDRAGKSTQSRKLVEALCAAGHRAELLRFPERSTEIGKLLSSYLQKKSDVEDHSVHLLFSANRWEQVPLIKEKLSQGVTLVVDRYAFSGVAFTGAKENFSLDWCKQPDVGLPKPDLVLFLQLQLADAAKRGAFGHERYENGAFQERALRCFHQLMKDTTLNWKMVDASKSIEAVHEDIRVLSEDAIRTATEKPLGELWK
Procedure, shortened: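 Enzyme: dialyzed extract of blast cells from an acute myeloid leukemia patient. Data were fitted by nonlinear least-squares regression to response = a + b ln[inhibitor], error weighting 1/(γ+γ)^2, and the IC50 was derived from the fit.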

| IC50 [1] [µM] | IC50 [2] [µM] | IC50 (Thymidylate kinase) [µM] | SMILES |
| --- | --- | --- | --- |
| 2.5 | 14 | 8 | Cc1cn([C@H]2C[C@H](O)[C@@H](COP(=O)(O)OP(=O)(O)OP(=O)(O)OP(=O)(O)OP(=O)(O)OC[C@H]3O[C@@H](n4cnc5c(N)ncnc54)[C@H](O)[C@@H]3O)O2)c(=O)[nH]c1=O |
| 15 | 77 | 290 | Cc1cn([C@H]2C[C@H](O)[C@@H](CO[P@@](=O)(O)O[P@@](=O)(O)O[P@@](=O)(O)O[P@@](=O)(O)OC[C@H]3O[C@@H](n4cnc5c(N)ncnc54)[C@H](O)[C@@H]3O)O2)c(=O)[nH]c1=O |
| – | 20 | 6 | Cc1cn(C2C[C@H](O)[C@@H](COP(=O)(O)OP(=O)(O)OP(=O)(O)OP(=O)(O)OP(=O)(O)OP(=O)(O)OC[C@H]3OC(n4cnc5c(N)ncnc54)[C@H](O)[C@@H]3O)O2)c(=O)[nH]c1=O (some centres undefined) |
| > 500 | 460 | 730 | Cc1cn(C2C[C@H](O)[C@@H](COP(=O)(O)CP(=O)(O)OP(=O)(O)OC[C@H]3OC(n4cnc5c(N)ncnc54)[C@H](O)[C@@H]3O)O2)c(=O)[nH]c1=O (some centres undefined) |
| > 500 | > 500 | 1230 | Cc1cn(C2C[C@H](O)[C@@H](COP(=O)(O)OP(=O)(O)OP(=O)(O)OC[C@H]3OC(n4cnc5c(N)ncnc54)[C@H](O)[C@@H]3O)O2)c(=O)[nH]c1=O (some centres undefined) |
| 9.2 | 130 | 6 | Cc1cn(C2C[C@H](O)[C@@H](COP(=O)(O)CP(=O)(O)OP(=O)(O)OP(=O)(O)OP(=O)(O)OC[C@H]3OC(n4cnc5c(N)ncnc54)[C@H](O)[C@@H]3O)O2)c(=O)[nH]c1=O (some centres undefined) |
| 19.7 | 230 | 4 | Cc1cn(C2C[C@H](O)[C@@H](COP(=O)(O)CP(=O)(O)OP(=O)(O)OP(=O)(O)OP(=O)(O)OP(=O)(O)OC[C@H]3OC(n4cnc5c(N)ncnc54)[C@H](O)[C@@H]3O)O2)c(=O)[nH]c1=O (some centres undefined) |
| 17 | 300 | 340 | Cc1cn(C2C[C@H](O)[C@@H](COP(=O)(O)CP(=O)(O)OP(=O)(O)OP(=O)(O)OC[C@H]3OC(n4cnc5c(N)ncnc54)[C@H](O)[C@@H]3O)O2)c(=O)[nH]c1=O (some centres undefined) |

| SMILES | IC50 [1] [µM] | IC50 [2] [µM] | IC50 (Thymidylate kinase) [µM] |
| --- | --- | --- | --- |
| Nc1ncnc2c1ncn2C1O[C@H](COP(=O)(O)OP(=O)(O)OP(=O)(O)OP(=O)(O)OP(=O)(O)OC[C@H]2OC(n3cnc4c(N)ncnc43)[C@H](O)[C@@H]2O)[C@@H](O)[C@H]1O (some centres undefined) | – | – | > 1000 |
